Data reported in ChEMBL document CHEMBL1157379, “Transcriptional response of Candida parapsilosis following exposure to farnesol” (2007).
Active and inactive are the calls of the source. No cut-off for these calls is given here.

Assays:
[1] = tested on: Candida parapsilosis; assay: Increase in GAR1 gene expression in Candida parapsilosis CLIB214 at 50 uM after 2 hrs by microarray based transcriptional profiling relative to control; format: functional
Outline: (§1)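 Strain grown overnight in YPD at 30°C, diluted to A600 0.2 in YPD at 30°C; farnesol (40 mM methanol stock) added at 4 h (A600 0.8), final 50 μM; methanol-only control. Cells collected 2 h later for RNA. Labelled cDNA from 25 μg total RNA (Cy3/Cy5-dCTP) hybridized to 68-mer oligo arrays at 42°C ~16 h; six individual comparisons analysed statistically.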

[2] = tested on: Candida parapsilosis; assay: Increase in CGD gene ortholog accession number orf19.6117 expression in Candida parapsilosis CLIB214 at 50 uM after 2 hrs by microarray based transcriptional profiling relative to control; format: functional
Outline: (§2)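 Strain CLIB214 grown overnight in YPD at 30°C, diluted to A600 0.2 in fresh YPD at 30°C. After 4 h (A600 0.8), farnesol (40 mM methanol stock) added to 50 μM final, or an equal methanol volume as control; cells harvested 2 h later. RNA was accepted only with a 28S/18S ratio of 1.6–2.2. Cy3/Cy5-dCTP-labelled cDNA was made from 25 μg total RNA. Hybridisation was to duplicate-spotted 68-mer oligo arrays (3,849 genes) at 42°C for about 16 h. Six individual comparisons.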

[3] = tested on: Candida parapsilosis; assay: Increase in CGD gene ortholog accession number orf19.6080 expression in Candida parapsilosis CLIB214 at 50 uM after 2 hrs by microarray based transcriptional profiling relative to control; format: functional; outline: as §2
[4] = tested on: Candida parapsilosis; assay: Increase in RPS6A gene expression in Candida parapsilosis CLIB214 at 50 uM after 2 hrs by microarray based transcriptional profiling relative to control; format: functional; outline: as §1
[5] = tested on: Candida parapsilosis; assay: Cell cycle arrest in Candida parapsilosis CLIB214 assessed as accumulation at G2/M phase at 50 uM added 4 hrs after […] growth; format: functional, organism-based
Outline: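 YPD culture diluted to A600 0.2 at 30°C. Farnesol added to 50 μM after 4 h. Budding cells scored by microscopy: unbudded as G1, small budded as S, large budded as G2/M. Compared with methanol controls.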

[6] = tested on: Candida parapsilosis; assay: Decrease in CGD gene ortholog accession number orf19.7325 expression in Candida parapsilosis CLIB214 at 50 uM after 2 hrs by microarray based transcriptional profiling relative to control; format: functional; outline: as §2
[7] = tested on: Candida parapsilosis; assay: Decrease in CGD gene ortholog accession number orf19.3704 expression in Candida parapsilosis CLIB214 at 50 uM after 2 hrs by microarray based transcriptional profiling relative to control; format: functional
Outline: (§3)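 Cells in YPD at 30°C treated with 50 μM farnesol at 4 h, with a methanol control. RNA harvested 2 h later and kept only if 28S/18S ratio was 1.6–2.2 with no degradation. 25 μg total RNA oligo-dT primed and labeled with Cy3/Cy5-dCTP. Labeled cDNA hybridized about 16 h at 42°C to duplicate-spotted 68-mer oligo arrays. Six individual comparisons analyzed statistically.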

[8] = tested on: Candida parapsilosis; assay: Increase in ENA2 gene expression in Candida parapsilosis CLIB214 at 50 uM after 2 hrs by microarray based transcriptional profiling relative to control; format: functional; outline: as §1
[9] = tested on: Candida albicans; assay: Antifungal activity against Candida albicans assessed as microbila killing effect; format: functional
[10] = tested on: Candida parapsilosis; assay: Decrease in CTN1 gene expression in Candida parapsilosis CLIB214 at 50 uM after 2 hrs by microarray based transcriptional profiling relative to control; format: functional; outline: as §2
[11] = tested on: Candida parapsilosis; assay: Decrease in CGD gene ortholog accession number orf19.4449 expression in Candida parapsilosis CLIB214 at 50 uM after 2 hrs by microarray based transcriptional profiling relative to control; format: functional; outline: as §3
[12] = tested on: Candida parapsilosis; assay: Increase in GenBank accession number NP_943645.1 expression in Candida parapsilosis CLIB214 at 50 uM after 2 hrs by microarray based transcriptional profiling relative to control; format: functional; outline: as §1
[13] = tested on: Candida parapsilosis; assay: Decrease in ERG1 gene expression in Candida parapsilosis CLIB214 at 50 uM after 2 hrs by microarray based transcriptional profiling relative to control; format: functional; outline: as §2
[14] = tested on: Candida parapsilosis; assay: Increase in CGD gene ortholog accession number orf19.7097 expression in Candida parapsilosis CLIB214 at 50 uM after 2 hrs by microarray based transcriptional profiling relative to control; format: functional; outline: as §2
[15] = tested on: Candida parapsilosis; assay: Decrease in CGD gene ortholog accession number orf19.5877 expression in Candida parapsilosis CLIB214 at 50 uM after 2 hrs by microarray based transcriptional profiling relative to control; format: functional; outline: as §3
[16] = tested on: Candida parapsilosis; assay: Decrease in CGD gene ortholog accession number orf19.719 expression in Candida parapsilosis CLIB214 at 50 uM after 2 hrs by microarray based transcriptional profiling relative to control; format: functional; outline: as §2
[17] = tested on: Candida parapsilosis; assay: Increase in RTA3 gene expression in Candida parapsilosis CLIB214 at 50 uM after 2 hrs by microarray based transcriptional profiling relative to control; format: functional; outline: as §1
[18] = tested on: Candida parapsilosis; assay: Increase in GRP2 gene expression in Candida parapsilosis CLIB214 by RT-PCR; format: functional, organism-based
Outline: (§4)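 Cultures in YPD at 30°C, diluted to A600 0.2; 50 μM farnesol (final) or methanol added at 4 h, RNA harvested 2 h later. RT-PCR: 95°C hot start 1 min 30 s, then 26 cycles (95°C 40 s, 55°C 2 min, 72°C 3 min), final 72°C 5 min; each gene signal normalized to ACT1.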

[19] = tested on: Candida parapsilosis; assay: Antifungal activity against Candida parapsilosis CLIB214 assessed as growth inhibition at 50 uM added after 8 hrs of bacterial growth measured after 2 hrs; format: functional; details: Lodderomyces parapsilosis
Outline: (§5)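 Overnight YPD culture at 30°C diluted to A600 0.2 in YPD. Farnesol added to 50 μM final at 2, 4, 6 or 8 h of growth (A600 about 0.8 at 4 h, 2.3 at 6 h, 6 at 8 h). Growth compared with methanol controls by A600 or cell counts.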

[20] = tested on: Candida parapsilosis; assay: Antifungal activity against Candida parapsilosis CLIB214 assessed as growth inhibition at 50 uM after 4 hrs; format: functional; details: CLIB214, 4 h
Outline: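 C. parapsilosis CLIB214 grown overnight in YPD at 30°C, diluted to A600 0.2 in fresh YPD, grown 4 h (A600 0.8), then farnesol added at final 10, 20, 50 or 100 μM from a 40 mM methanol stock. Methanol-only controls. Growth followed by A600 or by cell counting with a particle counter.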

[21] = tested on: Candida parapsilosis; assay: Decrease in CGD gene ortholog accession number orf19.5212 expression in Candida parapsilosis CLIB214 at 50 uM after 2 hrs by microarray based transcriptional profiling relative to control; format: functional; outline: as §3
[22] = tested on: Candida parapsilosis; assay: Decrease in CGD gene ortholog accession number orf19.194 expression in Candida parapsilosis CLIB214 at 50 uM after 2 hrs by microarray based transcriptional profiling relative to control; format: functional; outline: as §3
[23] = tested on: Candida parapsilosis; assay: Decrease in CGD gene ortholog accession number orf19.2892 expression in Candida parapsilosis CLIB214 at 50 uM after 2 hrs by microarray based transcriptional profiling relative to control; format: functional; outline: as §3
[24] = tested on: Candida parapsilosis; assay: Reduction in ERG9 gene expression in Candida parapsilosis CLIB214 by RT-PCR; format: functional, organism-based; outline: as §4
[25] = tested on: Candida parapsilosis; assay: Antifungal activity against Candida parapsilosis CLIB214 assessed as growth inhibition at 50 uM added after 4 hrs of bacterial growth measured after 2 hrs; format: functional; details: Lodderomyces parapsilosis; outline: as §5

CC(C)=CCC/C(C)=C/CC/C(C)=C/CO [FARNESOL]
fold change (FC) [1]: 2.89
fold change (FC) [2]: 1.6
fold change (FC) [3]: 1.52
fold change (FC) [4]: 1.61
Activity [5]: Active
fold change (FC) [6]: 1.67
fold change (FC) [7]: 1.96
fold change (FC) [8]: 1.77
Activity [9]: 80%
fold change (FC) [10]: 1.92
fold change (FC) [11]: 1.59
fold change (FC) [12]: 2.05
fold change (FC) [13]: 2.24
fold change (FC) [14]: 1.86
fold change (FC) [15]: 3.22
fold change (FC) [16]: 1.65
fold change (FC) [17]: 1.67
Activity [18]: Active
inhibition at 50 µM [19]: 9.5%
inhibition at 50 µM [20]: 25.5%
fold change (FC) [21]: 2.33
fold change (FC) [22]: 1.84
fold change (FC) [23]: 1.69
Activity [24]: Active
inhibition at 50 µM [25]: 88.5%
